Data reported in paper PMC9050340 (RSC Advances, 2020).
Values after ≈ are worked out from the molar mass of the structure shown.

How the values were obtained:
[1] = cited from earlier work; for IC50, inhibition of oxidation of DPPH: from P. latifolia leaves
[2] = DPPH radical scavenging activity assay; conditions: 30 min, room temperature, ethanol
Procedure, shortened: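 Test compound in absolute ethanol (2–100 μg mL−1; 40 μg mL−1 for screening), 1 mL mixed with 2 mL of freshly prepared DPPH (20 μg mL−1 in absolute ethanol). Incubated 30 min at room temperature in the dark, then absorbance read at 517 nm against an absolute ethanol blank. Ascorbic acid as positive control. % scavenging from blank versus sample absorbance; IC50 by nonlinear regression.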

MDA-MB-231 cells = assay: Wound-healing scratch; assay type: cell-based, human; conditions: MDA-MB-231, 10 μM, HGF-induced, 24 h
Procedure, shortened: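 MDA-MB-231 cells grown overnight to confluent monolayers, scratched with a pipette tip, washed twice with PBS, then fresh RPMI. Test compound (10 μM, from 10 mM DMSO stock; DMSO ≤0.1%) added in serum-free defined medium with […] HGF, in triplicate, for 24 h. Cells fixed and Giemsa-stained; wound width imaged at 0 and 24 h. % migration calculated relative to DMSO control.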

MCF-7 = assay: MTT antiproliferative; assay type: cell-based; conditions: Homo sapiens, MCF7, read-out: Cytotoxicity (IC50 μM) MCF-7
MTT antiproliferative = assay type: cell-based; conditions: human, MCF-10A cells (normal breast cell line)

IC50, DPPH radical scavenging [2] | Compound | IC50, inhibition of oxidation of DPPH [1] | further results
 | O=C1C[C@@H](c2ccc(O)cc2)Oc2cc(O)cc(O)c21 [naringenin] | 16.0 µg/mL | 
10 ± 0.3 µg/mL (≈ 56.8 µM) | O=C1O[C@H]([C@@H](O)CO)C(O)=C1O [L-ascorbic acid, reference compound] |  | 
 | CC1(C)CC[C@]2(C(=O)O)CC[C@]3(C)C(=CC[C@@H]4[C@@]5(C)CC[C@H](O)C(C)(C)[C@@H]5CC[C@]43C)[C@@H]2C1 [Compound 10, oleanolic acid] |  | cell migration inhibition in wound-healing assay (MDA-MB-231 cells): suppressed
 | COc1cc(C2Oc3c(OC)cc(C=CC=O)cc3C(O)C2O)ccc1O (centres unmarked) [4′-hydroxy-8,3′-dimethoxy-6-acroleinylflavan-3,4-diol] | 22.5 µg/mL | 
 | CC(CO)c1cc2c(c(O)c1O)C1=CC(=O)CC(C)(C)C1(C)C=C2 (centres unmarked) [11,12,16-trihydroxy-2-oxo-5-methyl-10-demethyl-abieta-1,[10] and 6,8,11,13-pentene] |  | IC50 towards DPPH assay ([1]; from P. serratifolia): 20.4 ± 1.3 µg/mL (≈ 62.1 µM)
17.50 ± 1.3 µg/mL (≈ 28 µM) | C[C@@H]1O[C@@H](O[C@@H]2[C@@H](O)[C@H](OCCc3ccc(O)c(O)c3)O[C@H](CO)[C@H]2OC(=O)/C=C/c2ccc(O)c(O)c2)[C@H](O)[C@H](O)[C@H]1O [Compound 5, verbascoside] |  | IC50 (MCF-7): 10.5 ± 0.52 µM; IC50 at 48 h (MTT antiproliferative): 13.9 ± 0.69 µM
